Results: ChEMBL document CHEMBL1138434 (J Nat Prod, 2003)
Values after ≈ are worked out from the molar mass of the structure shown. Active and inactive are the calls of the source. No cut-off for these calls is given here.

Legend:
Saccharomyces cerevisiae [1] = assay: Potentiation of fluconazole-induced antifungal activity against Saccharomyces cerevisiae DSY 415 expressing Candida albicans CDR1 assessed as fractional inhibitory concentration at 3.1 uM after 40 to 48 hrs by checkerboard assay; assay type: functional
Outline: (§1)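 This was a checkerboard in a modified NCCLS microdilution: fluconazole and second agent were each serially diluted in saline and combined in all concentration pairs. Pump-expressing or null S. cerevisiae inoculum was 1.0 × 10^4 CFU/mL in YPD, with OD630 read before and after 40-48 h at 30 °C. FIC used IC50 as endpoint. FLU levels for FIC were 0.5 µM (null), 50 µM (CDR1, MDR1), 1.56 µM (CDR2) and 3.13 µM (FLU1).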

Saccharomyces cerevisiae [2] = assay: Potentiation of fluconazole-induced antifungal activity against Saccharomyces cerevisiae DSY 416 expressing Candida albicans MDR1 assessed as fractional inhibitory concentration at 3.1 uM after 40 to 48 hrs by checkerboard assay; assay type: functional; outline: as §1
Saccharomyces cerevisiae [3] = assay: Potentiation of fluconazole-induced antifungal activity against Saccharomyces cerevisiae DSY 417 expressing Candida albicans CDR2 assessed as fractional inhibitory concentration at 3.1 uM after 40 to 48 hrs by checkerboard assay; assay type: functional; outline: as §1
Saccharomyces cerevisiae [4] = assay: Potentiation of fluconazole-induced antifungal activity against Saccharomyces cerevisiae DSY 426 expressing Candida albicans FLU1 assessed as fractional inhibitory concentration at 3.1 uM after 40 to 48 hrs by checkerboard assay; assay type: functional; outline: as §1
Saccharomyces cerevisiae [5] = assay: Potentiation of fluconazole-induced antifungal activity against Saccharomyces cerevisiae DSY 390 assessed as fractional inhibitory concentration at 3.1 uM after 40 to 48 hrs by checkerboard assay; assay type: functional; outline: as §1
Saccharomyces cerevisiae [6] = assay: Antifungal activity against Saccharomyces cerevisiae DSY 390 after 40 to 48 hrs by serial dilution method; assay type: functional, organism-based
Outline: (§2)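 S. cerevisiae strains (null pump DSY 390, or carrying C. albicans CDR1, MDR1, CDR2, FLU1 pumps) were grown from −80 °C glycerol stocks on YNB-URA/TRYP selection agar at 30 °C. The modified NCCLS broth microdilution used compound serially diluted in 0.9% saline from DMSO, with YPD inoculum at 1.0 × 10^4 CFU/mL final. Plates were read at OD630 before and after 40-48 h at 30 °C. IC50 = 50% growth inhibition; MIC = no detectable growth.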

Saccharomyces cerevisiae [7] = assay: Antifungal activity against Saccharomyces cerevisiae DSY 416 expressing Candida albicans MDR1 after 40 to 48 hrs by serial dilution method; assay type: functional, organism-based; conditions: for MIC: DSY 416; for IC50: DSY 416, MDR1; outline: as §2
Saccharomyces cerevisiae [8] = assay: Antifungal activity against Saccharomyces cerevisiae DSY 415 expressing Candida albicans CDR1 after 40 to 48 hrs by serial dilution method; assay type: functional, organism-based
Outline: (§3)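 S. cerevisiae strains carrying C. albicans efflux pumps, grown 1-2 days from frozen stocks on YNB-URA/TRYP selection agar at 30 °C. Modified NCCLS broth microdilution: serial dilutions in 0.9% saline (compounds dissolved in DMSO), inoculum 1.0 × 10^4 CFU/mL in YPD. Incubated 30 °C for 40-48 h and read at 630 nm before and after. IC50 = 50% growth inhibition; MIC = lowest concentration with no detectable growth.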

Saccharomyces cerevisiae [9] = assay: Antifungal activity against Saccharomyces cerevisiae DSY 417 expressing Candida albicans CDR2 after 40 to 48 hrs by serial dilution method; assay type: functional, organism-based; outline: as §2
Saccharomyces cerevisiae [10] = assay: Antifungal activity against Saccharomyces cerevisiae DSY 426 expressing Candida albicans FLU1 after 40 to 48 hrs by serial dilution method; assay type: functional, organism-based; outline: as §3
Saccharomyces cerevisiae [11] = assay: Potentiation of fluconazole-induced antifungal activity against Saccharomyces cerevisiae DSY 415 expressing Candida albicans CDR1 assessed as fractional inhibitory concentration at 0.1 uM after 40 to 48 hrs by checkerboard assay; assay type: functional
Outline: (§4)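 Checkerboard in 96-well format: FLU serially diluted along one axis and partner agent along the other, covering all combinations. S. cerevisiae pump strains or null strain at 1.0 × 10^4 CFU/mL in YPD, 30 °C for 40-48 h, growth read at 630 nm. FIC uses IC50 endpoint; FLU at 0.5 µM (null pump), 50 µM (CDR1, MDR1), 1.56 µM (CDR2), 3.13 µM (FLU1).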

Saccharomyces cerevisiae [12] = assay: Potentiation of fluconazole-induced antifungal activity against Saccharomyces cerevisiae DSY 416 expressing Candida albicans MDR1 assessed as fractional inhibitory concentration at 0.1 uM after 40 to 48 hrs by checkerboard assay; assay type: functional; outline: as §4
Saccharomyces cerevisiae [13] = assay: Potentiation of fluconazole-induced antifungal activity against Saccharomyces cerevisiae DSY 417 expressing Candida albicans CDR2 assessed as fractional inhibitory concentration at 0.1 uM after 40 to 48 hrs by checkerboard assay; assay type: functional; outline: as §4
Saccharomyces cerevisiae [14] = assay: Potentiation of fluconazole-induced antifungal activity against Saccharomyces cerevisiae DSY 426 expressing Candida albicans FLU1 assessed as fractional inhibitory concentration at 0.1 uM after 40 to 48 hrs by checkerboard assay; assay type: functional; outline: as §4
Saccharomyces cerevisiae [15] = assay: Potentiation of fluconazole-induced antifungal activity against Saccharomyces cerevisiae DSY 390 assessed as fractional inhibitory concentration at 0.1 uM after 40 to 48 hrs by checkerboard assay; assay type: functional; outline: as §4
[16] = target: T1, Multidrug resistance protein 1 (Candida albicans (strain SC5314 / ATCC MYA-2876) (Yeast)) (UniProt Q5ABU7); assay: Inhibition of Candida albicans MDR1-mediated fluconazole resistance in Saccharomyces cerevisiae DSY 416 up to 90 uM
T1 sequence (whole entry): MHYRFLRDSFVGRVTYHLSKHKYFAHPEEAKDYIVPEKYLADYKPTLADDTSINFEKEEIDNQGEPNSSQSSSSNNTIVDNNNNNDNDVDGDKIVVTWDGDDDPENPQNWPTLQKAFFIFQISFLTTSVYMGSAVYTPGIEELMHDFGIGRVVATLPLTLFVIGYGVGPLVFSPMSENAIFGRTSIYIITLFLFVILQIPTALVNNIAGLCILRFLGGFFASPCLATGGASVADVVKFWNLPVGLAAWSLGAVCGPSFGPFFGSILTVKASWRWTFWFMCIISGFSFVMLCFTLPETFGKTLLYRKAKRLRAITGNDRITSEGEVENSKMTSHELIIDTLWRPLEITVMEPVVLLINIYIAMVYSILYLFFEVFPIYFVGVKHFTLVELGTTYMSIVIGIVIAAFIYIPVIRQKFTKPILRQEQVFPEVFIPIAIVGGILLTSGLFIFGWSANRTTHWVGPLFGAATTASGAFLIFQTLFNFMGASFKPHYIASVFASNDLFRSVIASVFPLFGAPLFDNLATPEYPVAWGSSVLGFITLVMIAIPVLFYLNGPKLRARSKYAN

T47D = assay: Cytotoxicity against human T47D cells at 10 uM after 48 hrs by neutral red staining; assay type: cell-based
Outline: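 T47D cells in DMEM/F12 with 10% FBS and penicillin/streptomycin, plated at 30 000 cells/well. After 24 h, compound added at final 0.03-10 µM and incubated 24 and 48 h at 37 °C. Then Neutral Red 0.15 mg/mL for 2 h, lysis in 0.04 N HCl/2-propanol, A540 minus A630. Viability given as percent of control.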

Saccharomyces cerevisiae [17] = assay: Antifungal activity against Saccharomyces cerevisiae DSY 416 expressing Candida albicans MDR1 after 40 to 48 hrs by serial dilution method in presence of 33 uM fluconazole; assay type: functional, organism-based; conditions: DSY 416, MDR1; outline: as §3
Saccharomyces cerevisiae [18] = assay: Antifungal activity against Saccharomyces cerevisiae DSY 416 expressing Candida albicans MDR1 after 40 to 48 hrs by serial dilution method in absence of fluconazole; assay type: functional, organism-based; conditions: DSY 416, MDR1; outline: as §3
Saccharomyces cerevisiae [19] = assay: Antifungal activity against Saccharomyces cerevisiae DSY 415 expressing Candida albicans CDR1 after 40 to 48 hrs by serial dilution method in presence of 33 uM fluconazole; assay type: functional, organism-based; outline: as §3
Saccharomyces cerevisiae [20] = assay: Antifungal activity against Saccharomyces cerevisiae DSY 415 expressing Candida albicans CDR1 after 40 to 48 hrs by serial dilution method in absence of fluconazole; assay type: functional, organism-based; outline: as §3
Saccharomyces cerevisiae [21] = assay: Potentiation of fluconazole-induced antifungal activity against Saccharomyces cerevisiae DSY 415 expressing Candida albicans CDR1 assessed as fractional inhibitory concentration at 3.8 uM after 40 to 48 hrs by checkerboard assay; assay type: functional; outline: as §4
Saccharomyces cerevisiae [22] = assay: Potentiation of fluconazole-induced antifungal activity against Saccharomyces cerevisiae DSY 416 expressing Candida albicans MDR1 assessed as fractional inhibitory concentration at 3.8 uM after 40 to 48 hrs by checkerboard assay; assay type: functional; outline: as §4
Saccharomyces cerevisiae [23] = assay: Potentiation of fluconazole-induced antifungal activity against Saccharomyces cerevisiae DSY 417 expressing Candida albicans CDR2 assessed as fractional inhibitory concentration at 3.8 uM after 40 to 48 hrs by checkerboard assay; assay type: functional; outline: as §4
Saccharomyces cerevisiae [24] = assay: Potentiation of fluconazole-induced antifungal activity against Saccharomyces cerevisiae DSY 426 expressing Candida albicans FLU1 assessed as fractional inhibitory concentration at 3.8 uM after 40 to 48 hrs by checkerboard assay; assay type: functional; outline: as §4
Saccharomyces cerevisiae [25] = assay: Potentiation of fluconazole-induced antifungal activity against Saccharomyces cerevisiae DSY 390 assessed as fractional inhibitory concentration at 3.8 uM after 40 to 48 hrs by checkerboard assay; assay type: functional; outline: as §4

SMILES	IC50 (Saccharomyces cerevisiae [6]) [µM]	MIC (Saccharomyces cerevisiae [6]) [µM]	MIC (Saccharomyces cerevisiae [7]) [µM]	IC50 (Saccharomyces cerevisiae [7]) [µM]	IC50 (Saccharomyces cerevisiae [8]) [µM]	MIC (Saccharomyces cerevisiae [8]) [µM]	IC50 (Saccharomyces cerevisiae [9]) [µM]	MIC (Saccharomyces cerevisiae [9]) [µM]	IC50 (Saccharomyces cerevisiae [10]) [µM]	MIC (Saccharomyces cerevisiae [10]) [µM]	other results
CC(C)[C@@H]1OC(=O)[C@@H](Cc2ccccc2)N(C)C(=O)[C@H](C(C)C)OC(=O)[C@@H](Cc2ccccc2)N(C)C(=O)[C@H](C(C)C)OC(=O)[C@@H](Cc2ccccc2)N(C)C1=O [BEAUVERICIN]	–	–	–	–	–	–	–	–	–	–	fractional inhibitory concentration index (FICI) (Saccharomyces cerevisiae [1]): 0.045; fractional inhibitory concentration index (FICI) (Saccharomyces cerevisiae [2]): 2; fractional inhibitory concentration index (FICI) (Saccharomyces cerevisiae [3]): 1.3; fractional inhibitory concentration index (FICI) (Saccharomyces cerevisiae [4]): 2; fractional inhibitory concentration index (FICI) (Saccharomyces cerevisiae [5]): 2.57
C[C@@H]1[C@H](O)[C@@H](C)/C=C/C=C/C=C/C=C/C=C/C=C/C=C/[C@H](O[C@@H]2O[C@H](C)[C@@H](O)[C@H](N)[C@@H]2O)C[C@@H]2O[C@](O)(C[C@@H](O)C[C@@H](O)[C@H](O)CC[C@@H](O)C[C@@H](O)CC(=O)O[C@H]1C)C[C@H](O)[C@H]2C(=O)O [AMPHOTERICIN B]	0.55	0.75 (≈ 0.693 µg/mL)	0.75 (≈ 0.693 µg/mL)	0.55	0.55	0.75 (≈ 0.693 µg/mL)	0.55	0.75 (≈ 0.693 µg/mL)	0.55	0.75 (≈ 0.693 µg/mL)	fractional inhibitory concentration index (FICI) (Saccharomyces cerevisiae [11]): 0.89; fractional inhibitory concentration index (FICI) (Saccharomyces cerevisiae [12]): 1.42; fractional inhibitory concentration index (FICI) (Saccharomyces cerevisiae [13]): 1.58; fractional inhibitory concentration index (FICI) (Saccharomyces cerevisiae [14]): 0.97; fractional inhibitory concentration index (FICI) (Saccharomyces cerevisiae [15]): 1.85
OC(Cn1cncn1)(Cn1cncn1)c1ccc(F)cc1F [FLUCONAZOLE]	3.5	8 (≈ 2.45 µg/mL)	> 400	> 400	300	400 (≈ 123 µg/mL)	15	25 (≈ 7.66 µg/mL)	35	50 (≈ 15.3 µg/mL)	–
CC(=O)OC[C@]12CC[C@H](OC(C)=O)C[C@]1(O)[C@@H](OC(C)=O)C=C1[C@@H]3CC[C@H]([C@H](C)CCCC(C)C)[C@@]3(C)C[C@@H]3O[C@@]132	–	–	–	–	–	–	–	–	–	–	Activity [16]: inactive
CC(=O)O[C@H]1C=C2[C@@H]3CC[C@H]([C@H](C)CCCC(C)C)[C@@]3(C)C[C@@H]3O[C@@]23[C@@]2(CO)CC[C@H](O)C[C@]12O	–	–	–	–	> 30	–	–	–	–	–	Activity (T47D): Non-toxic; IC50 (Saccharomyces cerevisiae [17]): < 4 µM; IC50 (Saccharomyces cerevisiae [18]): > 104 µM; IC50 (Saccharomyces cerevisiae [19]): 31 µM; IC50 (Saccharomyces cerevisiae [20]): > 104 µM; fractional inhibitory concentration index (FICI) (Saccharomyces cerevisiae [21]): 0.88; fractional inhibitory concentration index (FICI) (Saccharomyces cerevisiae [22]): 0.05; fractional inhibitory concentration index (FICI) (Saccharomyces cerevisiae [23]): 1.6; fractional inhibitory concentration index (FICI) (Saccharomyces cerevisiae [24]): 1.26; fractional inhibitory concentration index (FICI) (Saccharomyces cerevisiae [25]): 1.85
